In ChEMBL document CHEMBL4196077, “Anti-inflammatory hybrids of secondary amines and amide-sulfamide derivatives” (Eur J Med Chem, 2018):
The source made the active and inactive calls. No cut-off for these calls is given here.

Key:
[1] = biological target: C-X-C chemokine receptor type 4 (Homo sapiens) (UniProt P61073); test: Inhibition of biotinylated TN14003 binding to CXCR4 in human MDA-MB-231 cells preincubated for 10 mins followed by TN14003 addition measured after 30 mins by rhodamine dye-based microscopic analysis; format: cell-based
Chain of C-X-C chemokine receptor type 4 (Homo sapiens) (P61073 whole entry): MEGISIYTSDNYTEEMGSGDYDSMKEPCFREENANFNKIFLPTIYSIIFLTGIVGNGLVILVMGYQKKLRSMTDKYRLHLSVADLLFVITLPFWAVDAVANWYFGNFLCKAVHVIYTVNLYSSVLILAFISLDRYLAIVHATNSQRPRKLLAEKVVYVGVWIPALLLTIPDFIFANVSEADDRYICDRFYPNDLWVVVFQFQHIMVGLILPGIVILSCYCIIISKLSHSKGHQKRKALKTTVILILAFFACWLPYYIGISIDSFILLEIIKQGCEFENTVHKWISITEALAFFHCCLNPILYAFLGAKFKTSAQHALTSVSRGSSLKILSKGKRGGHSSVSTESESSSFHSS
Outline: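 MDA-MB-231 cells (2×10^4, seeded two days before) exposed to compound at 1, 10, 100 or 1000 nM for 10 min at room temperature, fixed in ice-cold 4% paraformaldehyde, rehydrated in PBS, then 0.05 µg/mL biotinylated TN14003 for 30 min, streptavidin-rhodamine (1:150) 30 min. Fluorescence microscopy; EC = lowest concentration with significant reduction in rhodamine signal versus untreated.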

[2] = biological target: C-X-C chemokine receptor type 4 (Homo sapiens) (UniProt P61073); test: Potency index, ratio of AMD3100 EC to compound EC for inhibition of biotinylated TN14003 binding to CXCR4 in human MDA-MB-231 cells; format: functional, cell-based
[3] = biological target: C-X-C chemokine receptor type 4 (Homo sapiens) (UniProt P61073); test: Inhibition of CXCR4 in human MDA-MB-231 cells assessed as decrease in CXCL12-dependent cell invasion at 100 nM after 22 hrs by hematoxylin and eosin staining based matrigel assay relative to control; format: functional
Outline: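 Matrigel invasion chamber. MDA-MB-231 cells pretreated with compound (100 nM) before seeding in top chamber; 200 ng/mL CXCL12α in serum-free medium in bottom chamber as chemoattractant. 22 h in humidified incubator; non-invading cells swabbed off, invaded cells fixed in methanol, H&E stained and counted; inhibition relative to untreated invasion.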

Mus musculus [4] = test: Antiinflammatory activity in mouse assessed as inhibition of xylene-induced ear edema at 10 mg/kg, ip treated after 30 mins xylene administration measured after 2 hrs relative to control; format: functional
Outline: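 Xylene (30 µL total, inner and outer surfaces) applied to right ear, saline to left ear; 5 mice per group. 30 min later, 10 mg/kg i.p. in 10% DMSO/90% of 45% hydroxypropyl-β-cyclodextrin in PBS; vehicle-injected controls. Sacrificed 2 h later; 7 mm ear plugs from both ears weighed, weight difference = edema; suppression % versus control group.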

Mus musculus [5] = test: Antiinflammatory activity in mouse assessed as inhibition of xylene-induced swollen volume of ear at 10 mg/kg, ip treated after 30 mins xylene administration measured after 2 hrs; format: functional, organism-based
Mus musculus [6] = test: Antiinflammatory activity in mouse assessed as inhibition of xylene-induced thickness of ear at 10 mg/kg, ip treated after 30 mins xylene administration measured after 2 hrs; format: functional, organism-based
MDA-MB-231 = test: Cytotoxicity against human MDA-MB-231 cells assessed as reduction in cell viability at 10 uM after 24 hrs by MTT assay; format: cell-based; conditions: mda-mb-231, 24 h
Outline: (§1)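 MTT-type viability assay: cells seeded at 3000/well, grown 24 h at 37 °C, then exposed to compound for 24 h at 37 °C. CellTiter 96AQ reagent added for 2 h, absorbance read at 490 nm; compared with vehicle control.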

MCF-10A = test: Cytotoxicity against human MCF10A cells assessed as reduction in cell viability at 10 uM after 24 hrs by MTT assay; format: cell-based; outline: as §1
[7] = biological target: C-X-C chemokine receptor type 4 (Homo sapiens) (UniProt P61073); test: Inhibition of CXCR4 in human MDA-MB-231 cells assessed as decrease in CXCL12-induced Akt phosphorylation by Western blot analysis; format: functional, cell-based
[8] = biological target: C-X-C chemokine receptor type 4 (Homo sapiens) (UniProt P61073); test: Inhibition of CXCR4 in human MDA-MB-231 cells assessed as decrease in CXCL12-induced p44 phosphorylation at 0.1 nM by Western blot analysis; format: functional, cell-based
[9] = Half life in nude mouse plasma at 30 mg/kg, iv administered as single dose by HPLC analysis; format: ADME, organism-based
Outline: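 Nude mice (~20 g), anaesthetized with ketamine (90 mg/kg)/xylazine (4.5 mg/kg), given single 30 mg/kg i.v. dose in 10% DMSO/90% of 45% hydroxypropyl-β-cyclodextrin in PBS. Orbital sinus blood at 0, 5, 20, 50 min; centrifuged 13000 g, 4 °C, filtered (10000 NMWL). Filtrate HPLC on C18, acetonitrile–water (0.1% TFA) 50:50, 254 nm; half-life from peak areas.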

[10] = Half life in human plasma; format: ADME

Cc1ccccc1S(=O)(=O)NCc1ccc(CNC(=O)c2ccc(CNc3ncccn3)cc2)cc1
EC [1]: 10 nM
Ratio [2]: 100

O=C(NCc1ccc(CNS(=O)(=O)c2cccc(C(F)(F)F)c2)cc1)c1ccc(CNc2ncccn2)cc1
EC [1]: 1000 nM

Cc1ccc(S(=O)(=O)NCc2ccc(CNC(=O)c3ccc(CNc4ncccn4)cc3)cc2)cc1
EC [1]: 100 nM
inhibition [3]: 87%
inhibition in vivo at 10 mg/kg (Mus musculus [4]): 37%

O=C(NCc1ccc(CNS(=O)(=O)c2ccc(F)c(F)c2)cc1)c1ccc(CNc2ncccn2)cc1
EC [1]: 100 nM
inhibition (Mus musculus [4]): inactive

O=C(NCc1ccc(CNS(=O)(=O)c2ccccc2)cc1)c1ccc(CNc2ncccn2)cc1
EC [1]: 1 nM
Ratio [2]: 1000
inhibition in vivo at 10 mg/kg (Mus musculus [4]): 67%
inhibition (Mus musculus [5]): Active
inhibition (Mus musculus [6]): Active
Activity (MDA-MB-231): Non-Toxic
Activity (MCF-10A): Non-Toxic
inhibition [7]: Dose-dependent effect
inhibition [8]: Active
half-life [9]: 0.333 h
half-life [10]: 2.5 h

O=C(NCc1ccc(CNS(=O)(=O)c2cccnc2)cc1)c1ccc(CNc2ncccn2)cc1
EC [1]: > 1000 nM

O=C(NCc1ccc(CNS(=O)(=O)c2ccc(F)cc2)cc1)c1ccc(CNc2ncccn2)cc1
EC [1]: > 1000 nM

O=C(NCc1ccc(CNS(=O)(=O)c2cccc(Cl)c2)cc1)c1ccc(CNc2ncccn2)cc1
EC [1]: 1 nM
Ratio [2]: 1000
inhibition [3]: 88%
inhibition (Mus musculus [4]): inactive

Cc1cccc(S(=O)(=O)NCc2ccc(CNC(=O)c3ccc(CNc4ncccn4)cc3)cc2)c1
EC [1]: 100 nM

O=C(NCc1ccc(CNS(=O)(=O)c2ccc3c(c2)CCO3)cc1)c1ccc(CNc2ncccn2)cc1
EC [1]: 1000 nM

O=C(NCc1ccc(CNS(=O)(=O)c2ccc([N+](=O)[O-])cc2)cc1)c1ccc(CNc2ncccn2)cc1
EC [1]: 1000 nM

O=C(NCc1ccc(CNS(=O)(=O)c2ccc(Cl)cc2)cc1)c1ccc(CNc2ncccn2)cc1
EC [1]: 100 nM
inhibition in vivo at 10 mg/kg (Mus musculus [4]): 30%

O=C(NCc1ccc(CNS(=O)(=O)c2ccccc2Cl)cc1)c1ccc(CNc2ncccn2)cc1
EC [1]: 1000 nM

O=C(NCc1ccc(CNS(=O)(=O)c2ccc(-c3ccc(F)cc3)cc2)cc1)c1ccc(CNc2ncccn2)cc1
EC [1]: 1000 nM

O=C(NCc1ccc(CNS(=O)(=O)c2cccc(F)c2)cc1)c1ccc(CNc2ncccn2)cc1
EC [1]: 1000 nM

O=C(NCc1ccc(CNS(=O)(=O)c2cccc3ccccc23)cc1)c1ccc(CNc2ncccn2)cc1
EC [1]: 1000 nM

O=C(NCc1ccc(CNS(=O)(=O)c2ccccc2F)cc1)c1ccc(CNc2ncccn2)cc1
EC [1]: 1000 nM
